Molecules are shown by their SMILES. Values after ≈ are worked out from the molar mass of the structure shown.

Data on 21 compounds can be found in ChEMBL document CHEMBL1777798, “Novel fungicidal benzylsulfanyl-phenylguanidines” (Bioorg Med Chem Lett, 2011).

Series [1] deals with Candida albicans. Kind of series: Fungicidal activity against Candida albicans SC5314 assessed as concentration required to less than 0.1% survival of organism after 2 hrs. The note with it: SC5314, 2 h. The format is functional. In outline:
(§1)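 C. albicans SC5314 or C. glabrata BG2 exposed to compounds. Cells then washed and plated on YPD (1% yeast extract, 2% peptone, 2% glucose) for CFU counts. MFC = minimal concentration leaving <0.1% survival relative to DMSO control.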

In a further series the test system is Nakaseomyces glabratus. Kind of series: Fungal activity against Candida glabrata BG2 assessed as concentration required to less than 0.1% survival of organism after 2 hrs. The note with it: BG2, 2 h. The format is functional. In outline: as §1
Series [2] in a line: Toxicity in glp-4delta sek-1 delta double mutant Caenorhabditis elegans model assessed as survival at 50 uM after 11 days relative to day 0. The format is organism-based. The note with it: in vivo. The essentials: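 glp-4Δsek-1Δ C. elegans grown on NGM/OP50 E. coli plates to L4 and washed in M9 buffer (with cholesterol and kanamycin). 40–50 worms per well in 1 mL M9 with compound at 50 μM or DMSO (0.5%) control. Survival counted daily, relative to day 0. Mean ±SEM of duplicates; experiments run at least twice.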

Series [3] relates to Candida albicans. Kind of series: Fungicidal activity against Candida albicans SC5314-infected Caenorhabditis elegans L4 larvae model assessed as survival of worms at 60 uM after 5 days relative to day 0. The format is functional. The essentials:
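C. elegans L4 larvae fed 4 h on YPD agar lawns of C. albicans SC5314 (overnight culture spread, 16 h at 37 °C). Worms washed in M9 buffer and incubated with compound at 60 μM or DMSO control. Living worms counted daily; % survival relative to day 0. Mean ±SEM of duplicates; experiments run at least twice.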

A short description of series [4]: Antimicrobial activity against mixed Candida albicans SC5314/Staphylococcus epidermidis assessed as biofilm eradication after 24 hrs. The format is functional. In outline: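 Mixed biofilm of C. albicans SC5314 and S. epidermidis (50/50). Overnight cultures suspended in 1/20 TSB at OD590 0.5 and mixed. 24 h adhesion, planktonic cells removed, then 48 h growth in fresh 1/20 TSB. Mature biofilms exposed 24 h to compound in PBS. Biomass read by crystal violet staining. BEC50 = concentration eradicating 50% of biofilm.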

For series [5], the system named is Candida albicans. Kind of series: Fungicidal activity against Candida albicans SC5314 assessed as biofilm eradication after 24 hrs. The format is functional.

For `N=C(N)Nc1ccccc1SCc1ccc(Cl)cc1`, the MFC with Candida albicans [1] and with Nakaseomyces glabratus was > 100 µM in each case.
With `Clc1ccc(CSc2ccccc2N=C(NC2CCCCC2)NC2CCCCC2)cc1`, the values for the MFC in the series on Candida albicans [1] and with Nakaseomyces glabratus were > 100 µM and 50 µM (≈ 22.8 µg/mL), respectively.
For `Nc1ccccc1SCc1ccc(Cl)cc1`, in that order: > 100 µM and > 100 µM.
The corresponding values for `N=C(N)Nc1cccc(SCc2ccc(Cl)cc2)c1` are 100 µM (≈ 29.2 µg/mL) and 100 µM (≈ 29.2 µg/mL).
As for `Clc1ccc(CSc2cccc(N=C(NC3CCCCC3)NC3CCCCC3)c2)cc1`, the MFC with Candida albicans [1] and in the series on Nakaseomyces glabratus was 5 µM (≈ 2.28 µg/mL) each time. In addition, the survival at 264 h, 50 µM in series [2] stood at 19%. In the series on Candida albicans [3], the survival at 60 µM was determined as 18.5%.
As to `N=C(N)NC(=N)Nc1cccc(SCc2ccc(Cl)cc2)c1`, the minimal fungicidal concentration (MFC) in the series with Candida albicans [1] and in the series with Nakaseomyces glabratus was 50 µM (≈ 16.7 µg/mL) each time.
Consider `N=C(N)Nc1ccc(SCc2ccc(Cl)cc2)cc1`, for which the MFC in the series with Candida albicans [1] and with Nakaseomyces glabratus was 50 µM (≈ 14.6 µg/mL) in each case.
Consider `Clc1ccc(CSc2ccc(N=C(NC3CCCCC3)NC3CCCCC3)cc2)cc1`, for which the MFC in the series with Candida albicans [1] and in the series on Nakaseomyces glabratus was > 100 µM throughout.
For the compound `N=C(N)NC(=N)Nc1ccc(SCc2ccc(Cl)cc2)cc1`, the MFC with Candida albicans [1] and in the series on Nakaseomyces glabratus was 50 µM (≈ 16.7 µg/mL) each time.
As for `Nc1ccc(SCc2ccc(Cl)cc2)cc1`, the MFC in the series on Candida albicans [1] and in the series on Nakaseomyces glabratus was > 100 µM each time.
As for `N=C(N)Nc1ccccc1SCc1cc(Br)cc(Br)c1`, the minimum fungicidal concentration (MFC) in the series on Candida albicans [1] and in the series on Nakaseomyces glabratus was 50 µM (≈ 20.8 µg/mL) throughout.
Regarding `Brc1cc(Br)cc(CSc2ccccc2N=C(NC2CCCCC2)NC2CCCCC2)c1`, the MFC (commonly the smallest concentration meeting the test's criterion for killing the fungus) with Candida albicans [1] is 5 µM (≈ 2.9 µg/mL); in the series with Nakaseomyces glabratus it was 50 µM (≈ 29 µg/mL).
The corresponding values for `Nc1ccccc1SCc1cc(Br)cc(Br)c1` are > 100 µM and > 100 µM.
For `N=C(N)Nc1cccc(SCc2cc(Br)cc(Br)c2)c1`, in that order: 50 µM (≈ 20.8 µg/mL) and 50 µM (≈ 20.8 µg/mL).
Consider `Brc1cc(Br)cc(CSc2cccc(N=C(NC3CCCCC3)NC3CCCCC3)c2)c1`, for which the MFC in the series on Candida albicans [1] and with Nakaseomyces glabratus was 5 µM (≈ 2.9 µg/mL) each time. Besides, in series [2], the survival at 264 h, 50 µM stood at 33%. In the series on Candida albicans [3], the survival at 60 µM came to 55.5%.
`Cl.N=C(N)NC(=N)Nc1cccc(SCc2cc(Br)cc(Br)c2)c1`: the figures for the MFC in the series with Candida albicans [1] and in the series with Nakaseomyces glabratus were 5 µM and 10 µM, respectively. In addition, the BBC50 in series [4] was 55 µM. The survival at 264 h, 50 µM in series [2] is 5%. Besides, the survival at 60 µM in the series on Candida albicans [3] was 15.4%.
With `N=C(N)Nc1ccc(SCc2cc(Br)cc(Br)c2)cc1`, the MFC in the series with Candida albicans [1] and in the series on Nakaseomyces glabratus was 50 µM (≈ 20.8 µg/mL) throughout.
Consider `Brc1cc(Br)cc(CSc2ccc(N=C(NC3CCCCC3)NC3CCCCC3)cc2)c1`, for which the MFC in the series on Candida albicans [1] and with Nakaseomyces glabratus was 5 µM (≈ 2.9 µg/mL) throughout. In series [2], the survival at 264 h, 50 µM is 51%. Also, the survival at 60 µM in the series on Candida albicans [3] was 49%.
As for `N=C(N)NC(=N)Nc1ccc(SCc2cc(Br)cc(Br)c2)cc1`, the MFC in the series with Candida albicans [1] and with Nakaseomyces glabratus was > 100 µM each time.
On to `Nc1ccc(SCc2cc(Br)cc(Br)c2)cc1`, for which the MFC in the series with Candida albicans [1] and with Nakaseomyces glabratus was > 100 µM in each case.
As for `OC(Cn1cncn1)(Cn1cncn1)c1ccc(F)cc1F` [FLUCONAZOLE], the MFC in the series with Candida albicans [1] and in the series with Nakaseomyces glabratus was > 100 µM each time. Moreover, the BBC50 (in the series with Candida albicans [5]; in series [4]) was >240 µM throughout.
